Hits are enriched below; roughly 2.3% of the tested compounds scored in any of these assays.
GPR7 antagonist: antagonists of human GPR7 (neuropeptides B/W receptor 1); GPR7-expressing cells, fluorescence antagonist assay; inhibition, % at 4.4 µM; actives 1.1% (n = 290,000); in the data active means inhibition above about 16%, passing the limit was not always enough;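 further: cells stimulated with the agonist NPW; 0% = agonist with vehicle and 100% = vehicle without agonist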
CHT PAM: allosterically activates the human high affinity choline transporter. Q9GZV3. CHT-expressing cells, membrane potential dye, choline EC20; active compounds read high; LV-AA mutant CHT in HEK293 cells. B-score at 10 µM. actives 0.49% (n = 310,000);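 active means initial fluorescence not abnormally high and integrated response B-score, plate-corrected, over 3 SD above library mean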
p-CIP stab down: p/CIP protein destabilization | decrease of EGFP signal, % at 10 µM | F442A p/CIP-EGFP cells, EGFP fluorescence, 16 h | Q05BA5 | actives 0.01% (n = 290,000);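 active means EGFP signal decrease of at least 30% at 10 µM or well 3 SD below plate mean, unless failing retest; inactive means the rest, including hits failing retest or dose response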
DSG3 Ab inh: human desmoglein-3 autoantibody binding inhibition; P32926; binding (percent of control), % at 10 µM; actives 0.48% (n = 310,000); DSG3-coupled beads, scFv-anti-DSG3-GFP binding, flow cytometry; active compounds read low; AID 588358;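 active means binding more than 3 SD below its plate's average and above zero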;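 further: hits lower antibody fragment binding to DSG3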
T cell HTS: T cell immune modulation candidate | 2C CD8+ T cell-vesicle binding, flow cytometry; active compounds read low | response (vesicle binding), % at 7 µM | actives 0.068% (n = 330,000) | AID 2052;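 active means response, share of CD8 T cells binding vesicles, and their 90th percentile fluorescence all below set limits, cut at about 80% in these data, passing the limit was not always enough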;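 further: values below 100% mean blocked vesicle binding to the CD8+ T cells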
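Material: 2C TCR transgenic mouse naive CD8+ T cells, MACS-purified. Also added: QL9-charged Drosophila Ld/ICAM-1/B7-1 vesicles. Timing: binding 1.5 h at 37 °C. Measured by: high-throughput flow cytometry with anti-B7-1 and anti-CD8 staining. Read-out: percent CD8+ FL2 mean versus row control. Controls: Unloaded micro-vesicles (low), QL9 vesicles with 0.7% DMSO (high).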
CHT inh: inhibits the human high affinity choline transporter. AID 488975. B-score at 10 µM. CHT-expressing cells, membrane potential dye, choline response; active compounds read low. actives 0.86% (n = 310,000);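 active means B-score over 3 SD under the library average, and starting fluorescence ratio not unusually high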;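 further: choline stimulus applied at its EC90 after an EC20 pre-addition; B-score computed on integrated fluorescence ratio after choline addition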
Active calls of the source: *; i = inactive; / = no result shown.

SMILES	GPR7 antagonist	CHT PAM	p-CIP stab down	DSG3 Ab inh	T cell HTS	CHT inh
NC(=O)c1cccc(N=Cc2cc(Cl)cc(Cl)c2O)c1	-8	/	-1	104	/	/
O=C(Nc1ccccc1)OCCOc1ccccc1Br	-11	i	5	69*	233	i
CC(O)C(NS(=O)(=O)c1ccc(Cl)cc1)C(=O)OCC(=O)Nc1cccnc1Cl (centres undefined)	25*	i	1	115	173	i
O=C(NCc1ccccc1OC(F)(F)F)C1CCC(=O)N(CCCN2CCOCC2)C1 (centres undefined)	/	/	/	100	/	/
Cc1nc(Nc2ccccc2O)c2oc3ccccc3c2n1	-10	i	-10	80*	192	i
COc1cc([N+](=O)[O-])cc(/C=C2/SC(=S)N(Cc3ccccc3)C2=O)c1O	6	i	-93	102	273	-5.8*
O=C(/C=C/c1cccs1)NNC(=O)c1ccccc1	/	/	/	105	31*	/
CN(CC1CCCN(CCc2ccccc2F)C1)C(=O)c1cc2ccccc2o1 (centres undefined)	/	/	/	99	/	/
Cc1ccc(NC(=O)c2ccc(S(=O)(=O)NCc3ccco3)cc2)cc1	4	i	-12	-4.6*	265	i
O=C1CCCC(=O)C1C(=O)C1CCN(S(=O)(=O)c2ccccc2)CC1	-17	i	0	83	192	i
O=C(Cn1nc(-c2ccccc2)ccc1=O)Nc1ccc(N2CCN(C(=O)c3ccccc3)CC2)cc1	20*	i	-3	104	522	i
CC1=CSC2=NS(=O)(=O)CCN12	-6	i	-9	98	98	i
Cc1cccc(CNC(=O)C2CCC(=O)N(CCCc3ccccc3)C2)c1 (centres undefined)	/	/	/	104	/	/
CCCCNC(=O)C(=O)Nc1ccc2c(c1)N(S(=O)(=O)c1cccs1)CCC2	/	/	/	101	/	/
Cc1cc(C)c2cc(C#N)c(NCCCNC(=O)c3cccnc3)nc2c1	/	/	/	111	/	/
Cc1nn(-c2ccccc2)c(C)c1/C=N/NC(=O)c1cc(C23CC4CC(CC(C4)C2)C3)[nH]n1	5	i	-5	68	340	-8.5*
COc1ccc(C(=O)N2CCN(c3cccc(Cl)c3)CC2)cc1	-5	i	-18	86	393	i
CC(NC(=S)Nc1ccc([N+](=O)[O-])cc1)c1ccncc1 (centres undefined)	12	i	-4	106	295	i
COc1cccc(/C=N/Nc2c(Cl)cncc2Cl)c1O	-3	i	-3	112	355	i
CC(C)n1cnc2c(Nc3ccc(F)c(Cl)c3)nc(NCCO)nc21	0	i	4	101	662	-5.4*
CCOC(=O)c1c(NC(=O)C2C3C=CC(C3)C2C(=O)O)sc2c1CCCC2 (centres undefined)	-8	i	6	37*	450	i
CCCCN1C(=O)C(CC(=O)NCc2cccs2)CC(C(=O)N(C(C)C)C(C)C)=C1C (centres undefined)	/	/	/	101	/	/
CC(=O)CSc1ccc(-c2nc3ccccc3[nH]2)cn1	-11	i	-4	97	161	i
Cc1cc(C(=O)NCC(=O)OCC(=O)NCC2CCCO2)ccc1[N+](=O)[O-] (centres undefined)	/	/	/	50*	418	/
CCc1cc(=O)oc2cc(C)c(CN3CCCC(C)C3)c(O)c12 (centres undefined)	-17	i	0	100	253	i
SMILES	GPR7 antagonist	CHT PAM	p-CIP stab down	DSG3 Ab inh	T cell HTS	CHT inh
CN(c1ccccc1)S(=O)(=O)c1cc(C(=O)NCc2ccco2)ccc1Cl	/	/	/	105	/	/
O=C(COc1ccc(Cl)cc1)OCc1ccc(Cl)cc1	/	/	/	93	/	/
COc1c(F)cccc1C1=CC(=O)C[C@H](c2ccc(F)cc2)C1	/	/	/	96	/	/
C[C@@H]1CN([C@@H](C)CO)C(=O)c2cc(NC(=O)Nc3ccccc3)ccc2O[C@@H](C)CCCCO[C@H]1CN(C)C(=O)Nc1ccc(C(F)(F)F)cc1	/	/	/	96	/	/
CCN(CC)S(=O)(=O)c1ccc(N/N=C/c2cc(OC)c(OC)cc2OC)nc1	-6	i	0	63*	372	i
O=C(Nc1ccc(Oc2cccnc2)nc1)c1ccc(C(F)(F)F)cc1	20*	i	-16	107	716	i
CC1=CCC(C(=O)O)(C(=O)N/N=C/c2cccs2)C(c2ccc(F)cc2)C1 (centres undefined)	-12	i	-10	99	126	i
O=C(NC(=S)Nc1ccc([N+](=O)[O-])cc1O)C1CCCCC1	12	i	8	95	144	i
FC(F)(F)c1cccc(NC(=S)NCc2ccccn2)c1	20*	i	-17	99	393	i
CC1CCN(C(=O)COC(=O)c2ccc([N+](=O)[O-])o2)CC1	/	/	/	122	530	/
Cc1ccc(OCCSc2nc3ccccc3n2CCC(=O)O)c(C(C)C)c1	/	/	/	96	/	/
CCC/C(O)=C1\C(=O)CC(C)(C)CC1=Nc1ccc(OC)cc1OC	16*	i	-6	108	417	i
CC(C)(C)c1ccc(NC(=O)Nc2ccc(F)cc2)cc1	24*	i	-4	/	248	i
Cc1ccc(-c2nc(=S)c3c(n2Cc2ccco2)CCCC3)cc1	17	/	-1	176	/	/
CC(=O)OC[C@]12CC[C@H]3[C@@](C)(CC[C@H]4C(C)(C)CCC[C@]34C)[C@@H]1C[C@H](C1=CC(=O)O[C@H]1OC(C)=O)O2	/	/	/	/	272	/
Nc1ccc2c(Cl)cc(Cl)cc2c1	/	/	/	102	/	/
CC(C)(C)c1ccc(C(=O)NC(=S)NNC(=O)c2cccs2)cc1	-4	i	-5	81*	496	i
O=C(Cn1cnc2c(OCc3ccccc3)ncnc21)NCc1ccccn1	/	/	/	106	231	/
CCOC(=O)C1=C(N)n2c(s/c(=C\c3cccnc3)c2=O)=C(C(=O)OC)C1c1cccnc1 (centres undefined)	-8	i	/	88*	584	i
Cc1ccn(CCC(=O)N2CCCC(N3CCN(c4ccccc4C)CC3)C2)n1 (centres undefined)	/	/	/	96	/	/
O=C(COC(=O)Cc1ccc(-c2ccccc2)cc1)NCc1ccc(F)cc1	13	i	-9	19*	335	i
O=C(c1ccc([N+](=O)[O-])cc1Cl)N1CCN(Cc2ccccc2)CC1	/	/	/	103	/	/
O=C(CNC(=O)C(c1ccccc1)c1ccccc1)N/N=C/c1cccnc1	20*	i	3	90	816	i
CC1(C)Cc2cccc(OCC(=O)Nc3ccccc3C(F)(F)F)c2O1	-13	i	-1	77*	228	i
CCCC(=O)O[C@]1(C(=O)COC(C)=O)CC[C@H]2[C@@H]3C[C@H](F)C4=CC(=O)C=C[C@]4(C)[C@@]3(F)[C@@H](O)C[C@@]21C	7	i	7	120	169	-5*
CCc1cc2cc3c(cc2nc1SCC(=O)Nc1cc(C)on1)OCO3	-11	i	-16	87*	321	i

Source: PubChem
